{"data": "Experimental data collected from several papers", "note": "Lines come from different studies, so protocols differ."}
{"Structure (SMILES)": "COc1cccnc1-c1nc2ccccn2c1Nc1ccc(F)cc1", "tested on": "Leishmania infantum", "test": "parasite growth", "conditions": "5 days, intracellular, amastigote", "quantity": "EC50", "result": "31.6 µM"}
{"Structure (SMILES)": "COc1ccc2occ(/C=C/c3cc(OC)c(OC)c(OC)c3)c(=O)c2c1", "tested on": "HSC-2", "test": "cell growth or viability, MTT", "conditions": "6.7 h", "quantity": "CC50", "result": "50 µM"}
{"Structure (SMILES)": "COc1ccc(NC(=O)c2c(Nc3ccccc3)sc(C#N)c2NC(=O)CNc2ccc(C)cc2)cc1", "tested on": "HCT-116", "test": "cell growth or viability, SRB", "conditions": "100 µM, 48 h", "quantity": "viability", "result": "60.3%"}
{"Structure (SMILES)": "Cc1ccc2nc(-c3ccccn3)c(CN(CC(C)C)c3cccc(C(F)(F)F)c3)n2c1", "tested on": "Leishmania infantum", "test": "parasite growth", "conditions": "intracellular, amastigote", "quantity": "EC50", "result": "3.16 µM"}
{"Structure (SMILES)": "COc1ccc(C=NNC(=O)c2sc(Nc3ccccc3)c(C(=O)Nc3ccc(OC)cc3)c2NC(C)=O)cc1", "tested on": "HCT-116", "test": "cell growth or viability, SRB", "conditions": "10 nM, 48 h", "quantity": "viability", "result": "86.1%"}
{"Structure (SMILES)": "O=C1O[C@H]([C@@H](O)CO)C(O)=C1O", "test": "DPPH scavenging, absorbance", "conditions": "15 min", "quantity": "EC50", "result": "34 µM"}
{"Structure (SMILES)": "COc1ccc(NC(=O)c2c(Nc3ccccc3)sc(C#N)c2NC(=O)CNc2ccccc2Cl)cc1", "tested on": "HCT-116", "test": "cell growth or viability, SRB", "conditions": "0.1 µM, 48 h", "quantity": "viability", "result": "64.3%"}
{"Structure (SMILES)": "O=C(O)CN1C(=O)/C(=C/c2ccc(-c3ccc(N(c4ccccc4)c4ccccc4)cc3)c3ccccc23)SC1=S", "tested on": "Streptococcus mutans", "test": "microbial killing, broth dilution", "system": "ATCC25175", "quantity": "MBC", "result": "> 1000 µg/mL"}
{"Structure (SMILES)": "COc1ccc2nc(-c3cc(N(C)C)ccn3)c(N(C)c3ccc(F)cc3)n2c1", "tested on": "Leishmania infantum", "test": "parasite growth", "conditions": "intracellular, amastigote", "quantity": "EC50", "result": "1.58 µM"}
{"Structure (SMILES)": "COc1ccc(/C=C/c2coc3ccc(OC)cc3c2=O)cc1", "tested on": "HSC-2", "test": "cell growth or viability, MTT", "conditions": "21 h", "quantity": "CC50", "result": "2.5 µM"}
{"Structure (SMILES)": "COc1ccc(NC(=O)c2c(Nc3ccccc3)sc(C#N)c2NC(=O)CNc2ccc([N+](=O)[O-])cc2)cc1", "tested on": "HCT-116", "test": "cell growth or viability, SRB", "conditions": "1 nM, 48 h", "quantity": "viability", "result": "103%"}
{"Structure (SMILES)": "O=C1NC(=S)S/C1=C\\c1ccc(-c2ccc(N(c3ccccc3)c3ccccc3)cc2)cc1", "tested on": "Streptococcus pyogenes", "test": "microbial killing, broth dilution", "system": "ATCC19615", "quantity": "MBC", "result": "> 1000 µg/mL"}
{"Structure (SMILES)": "COc1cccc(-c2nc3ccccn3c2Nc2ccc(F)cc2)n1", "tested on": "Leishmania infantum", "test": "parasite growth", "conditions": "5 days, intracellular, amastigote", "quantity": "EC50", "result": "> 63.1 µM"}
{"Structure (SMILES)": "O=C1NC(=S)S/C1=C\\c1ccc(-c2ccc(N(c3ccccc3)c3ccccc3)cc2)c2ccccc12", "tested on": "Streptococcus mutans", "test": "microbial killing, broth dilution", "system": "ATCC25175", "quantity": "MBC", "result": "> 1000 µg/mL"}
{"Structure (SMILES)": "COc1ccc(NC(=O)c2c(Nc3ccccc3)sc(C(=O)NN=Cc3ccc(C)cc3)c2NC(C)=O)cc1", "tested on": "HCT-116", "test": "cell growth or viability, SRB", "conditions": "1 µM, 48 h", "quantity": "viability", "result": "76.4%"}
{"Structure (SMILES)": "Cc1cccc(-c2c(-c3ccccn3)nc3n2CCC3)c1", "tested on": "Leishmania infantum", "test": "parasite growth", "conditions": "5 days, intracellular, amastigote", "quantity": "EC50", "result": "0.631 µM"}
{"Structure (SMILES)": "O=C1NC(=S)N/C1=C\\c1ccc(-c2ccc(N(c3ccccc3)c3ccccc3)cc2)cc1", "tested on": "Streptococcus pyogenes", "test": "microbial killing, broth dilution", "system": "ATCC19615", "quantity": "MBC", "result": "> 1000 µg/mL"}
{"Structure (SMILES)": "COc1ccc(NC(=O)c2c(Nc3ccccc3)sc(C#N)c2NC(=O)CNc2ccc(Cl)cc2)cc1", "tested on": "HCT-116", "test": "cell growth or viability, SRB", "conditions": "100 µM, 48 h", "quantity": "viability", "result": "33.5%"}
{"Structure (SMILES)": "NC(=O)N1c2ccccc2C=Cc2ccccc21", "test": "MES seizures", "system": "rat", "conditions": "oral", "quantity": "ED50", "result": "10.9 mg/kg"}
{"Structure (SMILES)": "Fc1ccc(NCc2c(-c3ccccn3)nc3ccccn23)cc1", "tested on": "Leishmania infantum", "test": "parasite growth", "conditions": "5 days, intracellular, amastigote", "quantity": "EC50", "result": "12.6 µM"}
{"Structure (SMILES)": "O=C(O)CN1C(=O)/C(=C/c2ccc(-c3ccc(N(c4ccccc4)c4ccccc4)cc3)cc2)SC1=S", "tested on": "Streptococcus pyogenes", "test": "microbial growth, broth dilution", "system": "ATCC19615", "quantity": "MIC", "result": "15.6 µg/mL"}
{"Structure (SMILES)": "COc1cccnc1-c1nc2ccccn2c1N(C)c1ccc(F)cc1", "tested on": "Leishmania infantum", "test": "parasite growth", "conditions": "intracellular, amastigote", "quantity": "EC50", "result": "1.58 µM"}
{"Structure (SMILES)": "O=C(O)CN1C(=O)/C(=C/c2c3ccccc3c(-c3ccc(N(c4ccccc4)c4ccccc4)cc3)c3ccccc23)SC1=S", "tested on": "Streptococcus mutans", "test": "microbial killing, broth dilution", "system": "ATCC25175", "quantity": "MBC", "result": "> 1000 µg/mL"}
{"Structure (SMILES)": "COc1ccc(NC(=O)c2c(Nc3ccccc3)sc(C(=O)NN=Cc3ccc(Cl)cc3)c2NC(C)=O)cc1", "tested on": "HCT-116", "test": "cell growth or viability, SRB", "conditions": "100 µM, 48 h", "quantity": "viability", "result": "50.9%"}
{"Structure (SMILES)": "Cc1c(C)c2c(c(C)c1O)CCC(C)(C(=O)O)O2 (stereo not shown)", "test": "lipid peroxidation, inhibitor", "quantity": "IC50", "result": "107 µg/mL"}
{"Structure (SMILES)": "O=C(O)CN1C(=O)/C(=C/c2ccc(-c3ccc(N(c4ccccc4)c4ccccc4)cc3)c3ccccc23)NC1=S", "tested on": "Streptococcus mutans", "test": "microbial killing, broth dilution", "system": "ATCC25175", "quantity": "MBC", "result": "> 1000 µg/mL"}
{"Structure (SMILES)": "CNC(=O)c1cc(Oc2ccc(NC(=O)Nc3ccc(Cl)c(C(F)(F)F)c3)cc2)ccn1", "tested on": "HCT-116", "test": "cell growth or viability, SRB", "conditions": "1 nM, 48 h", "quantity": "viability", "result": "100%"}
{"Structure (SMILES)": "CC(=O)N(c1ccc(F)cc1)c1c(-c2ccccn2)nc2ccccn12", "tested on": "Leishmania infantum", "test": "parasite growth", "conditions": "intracellular, amastigote", "quantity": "IC50", "result": "> 64 µM"}
